Broadly, the Km is the substrate concentration at which the rate is half of its maximum.

Substrate in series [1]: CN1CC=C(Oc2ccc3ccccc3c2)CC1
The series is described as follows: (§1) Oxidation by bovine mono-amine oxidase B MAO-B. Also on record: species or system Bos taurus. The method in brief:
(§2)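 Bovine liver mitochondrial MAO-B, partially purified, at 0.087 μM. Four substrate concentrations were used, from 500–62.5 μM solutions in 100 mM sodium phosphate, pH 7.4. Each was equilibrated 1 min at 37 °C before enzyme was added. Amino enone formation was read at 324 nm every 3 s for 2 min, in duplicate. Km and TN came from Lineweaver-Burk double-reciprocal plots of initial rates.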

Substrate in series [2]: CN1CC=C(Cc2ccc3ccccc3c2)CC1
Described as §1. More on the design: species or system Bos taurus. The method, boiled down: as §2

Substrate in series [3]: CN1CC=C(Oc2cccc3ccccc23)CC1
Described as §1. More on the design: species or system Bos taurus. The method, boiled down:
as §2

Substrate in series [4]: CN1CC=C(Oc2ccc(-c3ccccc3)cc2)CC1
Described as §1. Also on record: species or system Bos taurus. The method in brief:
as §2

Substrate in series [5]: CCCCc1ccc(OC2=CCN(C)CC2)cc1
Described as §1. More on the design: species or system Bos taurus. The method in brief: as §2

Substrate in series [6]: CN1CC=C(Oc2ccc(Cl)cc2Cl)CC1
The series is described as §1. Also on record: species or system Bos taurus. The method in brief: as §2

Substrate in series [7]: CN1CC=C(Oc2ccccc2)CC1
Described as §1. More on the design: species or system Bos taurus. The method, boiled down:
as §2

Substrate in series [8]: CN1CC=C(Oc2ccc(C(C)(C)C)cc2)CC1
The series is described as §1. Also on record: species or system Bos taurus. The method, boiled down:
as §2

Substrate in series [9]: CN1CC=C(Oc2cc3ccccc3c3ccccc23)CC1
The series is described as follows: (§3) Oxidation by human mono-amine oxidase MAO-A. The method in brief:
(§4)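 MAO-A preparation was diluted 1:4 in 20 mM phosphate, pH 7.4, with 20% w/v glycerol and used at 0.17 μM. Four substrate concentrations were used, from 500–62.5 μM solutions in 100 mM sodium phosphate, pH 7.4, after 1 min at 37 °C. Initial rates were taken from the 324 nm amino enone absorbance, read every 3 s for 2 min, in duplicate. Km and TN came from double-reciprocal plots.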

Substrate in series [10]: CN1CC=C(Oc2ccc3ccccc3c2)CC1
The description is as §3. The method, boiled down: as §4

Substrate in series [11]: CN1CC=C(Oc2cccc3ccccc23)CC1
The series is described as §3. The method, boiled down: as §4

Substrate in series [12]: CN1CC=C(Oc2ccc(-c3ccccc3)cc2)CC1
The series is described as §3. The method, boiled down: as §4

Substrate in series [13]: CCCCc1ccc(OC2=CCN(C)CC2)cc1
The series is described as §3. The method, boiled down:
as §4

Substrate in series [14]: CN1CC=C(Cc2cc3ccccc3c3ccccc23)CC1
The description is as §3. The method in brief: as §4

Substrate in series [15]: CN1CC=C(Oc2ccc(Cl)cc2Cl)CC1
Described as §3. The method, boiled down: as §4

Substrate in series [16]: CN1CC=C(Oc2ccccc2)CC1
Described as §3. The method in brief:
as §4

Substrate in series [17]: CN1CC=C(Oc2ccc(C(C)(C)C)cc2)CC1
Described as §3. The method, boiled down:
as §4

B1: Amine oxidase [flavin-containing] B (Bos taurus) (protein)
chain: MSSKCDVVVVGGGISGMAAAKLLHDSGLNVIVLEARDRVGGRTYTLRNQKVKYVDLGGSYVGPTQNHILRLSKELGLETYKVNEVERLIHHTKGKSYPFRGSFPSVWNPITYLDHNNLWRTMDDMGREIPSDAPWKAPLAEQWDLMTMKELLDKICWTESSKQLAILFVNLCVTAEIHEVSALWFLWYVKQCGGTTRIFSTSNGGQERKFVGGSGQVSERIMDLLGDRVKLERPVIHIDQTGENVLVETLNHELYEAKYVISAVPPVLGMKIHFNPPLPMMRNQLITRVPLGSVIKSIVYYKEPFWRNMDYCGSMIIEGEEAPVAYALDDTKPDGSYPAIIGFILAHKARKLARLTKEERLKKLCDLYAKVLGSQEALHPVHYEEKNWCEEQYSGGCYTSYFPPGIMTQYGRVLRQPVGRIYFAGTETATHWSGYMEGAVEAGERAAREILHAMGKIPEDEIWLPEPESVDVPAKPITTTFLQRHLPSVPGLLKLIGLTTIFSATALGFLAHKRGLLVRI
Consider B1, for which the Km stood at 274 µM in [1]; 892 µM in [2]; 143 µM in [3]; 284 µM in series [4]; 84 µM in series [5]; 167 µM in [6]. In addition, the Km is 58 µM in series [7] and 56 µM in series [8].

B2: Amine oxidase [flavin-containing] A (Homo sapiens) (protein)
chain: MENQEKASIAGHMFDVVVIGGGISGLSAAKLLTEYGVSVLVLEARDRVGGRTYTIRNEHVDYVDVGGAYVGPTQNRILRLSKELGIETYKVNVSERLVQYVKGKTYPFRGAFPPVWNPIAYLDYNNLWRTIDNMGKEIPTDAPWEAQHADKWDKMTMKELIDKICWTKTARRFAYLFVNINVTSEPHEVSALWFLWYVKQCGGTTRIFSVTNGGQERKFVGGSGQVSERIMDLLGDQVKLNHPVTHVDQSSDNIIIETLNHEHYECKYVINAIPPTLTAKIHFRPELPAERNQLIQRLPMGAVIKCMMYYKEAFWKKKDYCGCMIIEDEDAPISITLDDTKPDGSLPAIMGFILARKADRLAKLHKEIRKKKICELYAKVLGSQEALHPVHYEEKNWCEEQYSGGCYTAYFPPGIMTQYGRVIRQPVGRIFFAGTETATKWSGYMEGAVEAGERAAREVLNGLGKVTEKDIWVQEPESKDVPAVEITHTFWERNLPSVSGLLKIIGFSTSVTALGFVLYKYKLLPRS
As for B2, the Km in series [9] amounted to 278 µM; in [10], 77 µM; in series [11], 144 µM; in [12] it was 101 µM; in series [13] it was 51 µM; in series [14], 480 µM. The Km in [15] came out at 29 µM; in [16], 55 µM; in series [17] it was 130 µM.
